Experimental data reported in ChEMBL document CHEMBL2424623, “Enantioselective binding of chiral 1,14-dimethyl[5]helicene-spermine ligands with B- and Z-DNA” (Bioorg Med Chem, 2013).
Several values for one entry are separate records, joined by “and”; a condition that tells them apart may be missing. Identical values can stand only once. Activity calls are given as the source filed them. No cut-off for these calls is given here.

Experiments:
[1] = Selectivity ratio of Ka for d(CGCm8GCG)2 DNA (unknown origin) to Ka for d(CGCGCG)2 DNA (unknown origin)
Outline: (§1)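 Isothermal titration calorimetry at 25.0 °C. Ligand at 1 mM, dissolved in the final ODN dialysate, was titrated into 10.0 µM duplex d(CGCGCG)2 or d(CGCm8GCG)2 in 5 mM Na cacodylate, 100 mM NaCl, pH 7.0. The first 2 µL injection was followed by 10 µL injections, and the first injection was discarded. Samples were degassed. Stoichiometry is ligand per duplex.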

[2] = Induction of d(CGCGCG)2 DNA (unknown origin) to d(CGCm8GCG)2 DNA transition up to 160 uM by CD spectra analysis in presence of low concentration of NaCl
Outline: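 CD at 20 °C in a 2 mm cell. 20 µM d(CGCGCG)2 in 5 mM Na cacodylate, 100 mM NaCl, pH 7.0, was titrated with ligand stock from 0 to 160 µM. Spectra were blank-corrected and averaged over four scans.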

[3] = Dissociation rate to 5'-biotin-conjugated d(TTTTCGCm8GCG-TTTT-CGCm8GCG) DNA (unknown origin) measured for 150 seconds by SPR analysis
[4] = Selectivity ratio of Ka for d(CGCGCG)2 DNA (unknown origin) to Ka for d(CGCm8GCG)2 DNA (unknown origin); outline: as §1
[5] = Binding affinity to d(CGCGCG)2 DNA (unknown origin) assessed as association constant at 4.0 compound to DNA molar ratio by ITC analysis; outline: as §1
[6] = Selectivity ratio of Ka for 5'-biotin-conjugated d(TTTTCGCm8GCG-TTTT-CGCm8GCG) DNA (unknown origin) to Ka for 5'-biotin-conjugated d(TTTTCGCGCG-TTTT-CGCGCG) DNA (unknown origin)
[7] = Binding affinity to d(CGCm8GCG)2 DNA (unknown origin) assessed as change in UV-melting temperature at 5 uM
Outline: (§2)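 UV melting used 5 µM B- or Z-DNA in 5 mM Na cacodylate, 100 mM NaCl, pH 7.0, with or without 5 µM ligand. Temperature was ramped at 1 °C/min between 10 and 60 °C.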

[8] = Binding affinity to d(CGCm8GCG)2 DNA (unknown origin) assessed as association constant at 1.8 compound to DNA molar ratio by ITC analysis; outline: as §1
[9] = Binding affinity to d(CGCGCG)2 DNA (unknown origin) assessed as association constant at 2.0 compound to DNA molar ratio by ITC analysis; outline: as §1
[10] = Binding affinity to d(CGCGCG)2 DNA (unknown origin) assessed as association constant at 2:1 DNA to compound ratio by ITC analysis; outline: as §1
[11] = Selectivity ratio of Ka for 5'-biotin-conjugated d(TTTTCGCGCG-TTTT-CGCGCG) DNA (unknown origin) to Ka for 5'-biotin-conjugated d(TTTTCGCm8GCG-TTTT-CGCm8GCG) DNA (unknown origin)
[12] = Dissociation rate to 5'-biotin-conjugated d(TTTTCGCGCG-TTTT-CGCGCG) DNA (unknown origin) measured for 150 seconds by SPR analysis
[13] = Binding affinity to d(CGCm8GCG)2 DNA (unknown origin) assessed as association constant at 1.7 compound to DNA molar ratio by ITC analysis; outline: as §1
[14] = Binding affinity to d(CGCm8GCG)2 DNA (unknown origin) assessed as association constant at 4.1 compound to DNA molar ratio by ITC analysis; outline: as §1
[15] = Binding affinity to d(CGCGCG)2 DNA (unknown origin) assessed as association constant at 3.5 compound to DNA molar ratio by ITC analysis; outline: as §1
[16] = Binding affinity to d(CGCGCG)2 DNA (unknown origin) assessed as change in UV-melting temperature at 5 uM; outline: as §2

Cc1cccc2ccc3c4c(c5ccc6cccc(C)c6c5c3c12)C(=O)N(CCCNCCCCNCCCN)C4=O
Selectivity ratio [1]: 2 | Activity [2]: Active | koff [3]: 5.48 ×10⁻³ /s and 6.68 ×10⁻³ /s | Selectivity ratio [4]: 50 | Ka [5]: 0.083 ×10⁷ /M | Selectivity ratio [6]: 2 | ΔTm [7]: 7.5 °C and 3.3 °C | Ka [8]: 0.17 ×10⁷ /M | Ka [9]: 36.7 ×10⁷ /M | Ka [10]: 3.7 ×10⁸ /M | Selectivity ratio [11]: 7 | koff [12]: 3.7 ×10⁻³ /s and 8.59 ×10⁻³ /s | Ka [13]: 0.67 ×10⁷ /M

NCCCNCCCCNCCCN1C(=O)C(c2ccc3ccccc3c2)=C(c2ccc3ccccc3c2)C1=O
koff [3]: 6.66 ×10⁻³ /s | Ka [14]: 0.31 ×10⁷ /M | Ka [15]: 0.62 ×10⁷ /M | ΔTm [7]: 18 °C | koff [12]: 7.49 ×10⁻³ /s | ΔTm [16]: 16 °C
